Assay outcomes (PubChem BioAssay)
A selection: hits, their analogues and other compounds. The true share with any hit is near 3%.
5-HT1A blocker: 5-HT1a (human) receptor antagonism; P08908; CHO 5-HT1a Ga15 NFAT-bla reporter, antagonist mode; inhibition, % at 10 µM; hit rate 0.68% among 62,000; AID 612;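 active means inhibition above the mean of all tested compounds plus 3 SD, cut at about 43% in these data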;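 further: receptor stimulated by 5-CT agonist at 100 nM near EC80; beta-lactamase reporter measured by ratiometric fluorescence of a cleavable substrate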
S1P1 ag pot: activates or potentiates agonism at human S1P1 receptor. hit rate 0.57% among 56,000. activation, % at 9.5 µM. S1P1 CRE-bla cells, forskolin, beta-lactamase FRET, potentiator mode; S1P1 agonist co-added at EC20, 2 nM; 100% = saturating reference agonist, 0% = basal;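 active means activation above a cutoff set at the mean activation of all tested compounds plus 3 SD, cut at about 54% in these data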;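 further: forskolin at 4 µM as EC80 and the EC20 agonist is SEW2871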
HTR1A agonist: activates the human 5-HT1a serotonin receptor. P08908. CHO 5-HT1a Ga15 NFAT-bla reporter, FRET ratio; 0% basal, 100% maximal reference agonist. activation, % at 10 µM. hit rate 0.56% among 65,000;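 active means activation above the screen-wide mean activation plus 3 SD, cut at about 19% in these data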
S1P3 ag: agonists of human S1P3 receptor; Q99500; S1P3 NFAT-BLA reporter cells, agonism, FRET ratio; relative to 1 µM S1P, basal subtracted; activation, % at 4.5 µM; hit rate 0.1% among 60,000; AID 373;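 active means activation above the screen-wide mean plus 3 SD, cut at about 4.5% in these data, passing the limit was not always enough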
Target sequence (Q99500 whole entry, looked up): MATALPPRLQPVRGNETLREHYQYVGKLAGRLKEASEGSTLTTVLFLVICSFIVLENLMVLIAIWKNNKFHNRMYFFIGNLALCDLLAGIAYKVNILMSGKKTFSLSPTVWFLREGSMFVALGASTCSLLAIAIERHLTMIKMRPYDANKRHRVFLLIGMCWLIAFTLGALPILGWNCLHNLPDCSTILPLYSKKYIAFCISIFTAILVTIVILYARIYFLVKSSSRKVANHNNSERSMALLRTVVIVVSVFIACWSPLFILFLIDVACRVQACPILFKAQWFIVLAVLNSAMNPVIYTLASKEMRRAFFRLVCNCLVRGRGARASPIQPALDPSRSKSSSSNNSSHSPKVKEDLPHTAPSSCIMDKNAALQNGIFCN
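Assay system: CHO cells stably expressing human S1P3, Gα16 and NFAT-β-lactamase reporter. Timing: overnight plating, 4 h compound 37 °C, 2 h substrate RT. Signal: β-lactamase FRET emission ratio 460/535 nm. Measure: percent activation versus median 1 µM S1P response, basal-subtracted, per plate. Repeats: primary screen single test, confirmation screen in triplicate.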
HTR1E agonist: activates the human 5-HT1E serotonin receptor; P28566; CHO 5-HT1E Ga15 NFAT-bla reporter, FRET; 0% DMSO wells, 100% control agonist wells; activation, % at 6 µM; hit rate 0.69% among 65,000; AID 574;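 active means activation above a set limit, the screen-wide mean activation plus 3 SD, cut at about 8.5% in these data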
HTR1E antagonist: 5-HT1E (human) receptor antagonism; inhibition, % at 6 µM; hit rate 0.99% among 65,000; CHO 5-HT1E Ga15 NFAT-bla reporter, FRET, antagonist;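 active means inhibition above a set limit, the mean inhibition across every tested compound plus 3 SD, cut at about 29% in these data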;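 further: signal is the 460 over 535 nm emission ratio of beta-lactamase substrate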
Each line names hits and unclear results; the compound was inactive in the other large screens.

O=C(NC1=NCCS1)c1cc(-c2ccccc2)nn1-c1ccccc1	S1P3 ag 10.7
COc1cc2[nH]c3c(N4CCN(c5ccccn5)CC4)ncnc3c2cc1OC	none
Cc1ccc(N2C(=O)CC(N3CCN(C4CCc5ccccc5C4)CC3)C2=O)cc1 (stereo not given)	HTR1A agonist 20
COc1ccc(-c2ccc(SCC(=O)N3CCCC3)nn2)cc1OC	HTR1E antagonist 30.4
COc1ccc(Oc2ncnc3c2ncn3Cc2ccccc2)cc1	none
CNC(=O)c1ccc(-c2sc3nc(N4CCOCC4)c4c(c3c2N)CCCC4)o1	HTR1E antagonist 32 (no result: S1P1 ag pot)
CCCCCOC(=O)NCC(O)c1ccccc1 (stereo not given)	none
Cc1ccc(NC(=O)C2CCCN(S(=O)(=O)c3c(C)noc3/C=C/N(C)C)C2)cc1F (stereo not given)	none
O=C(O)C1C2CCCCC2=C2CCCCC2C1C(=O)O (stereo not given)	none
Cc1cccc(-c2nc(C#N)c(NC3CCCCC3)o2)c1	S1P1 ag pot 68.5, HTR1E antagonist 55.0 (no result: 5-HT1A blocker)
O=C(CCCCn1c(=O)c2ccccc2n(CC(=O)Nc2cccc(F)c2)c1=O)NCc1ccco1	none
COc1ccccc1N1CCN(C(=O)C2c3ccccc3Oc3ccccc32)CC1	5-HT1A blocker 54.8, HTR1E antagonist 42.3
CCc1oc2ccccc2c1C(=O)c1cc(Br)c(O)c(Br)c1	S1P1 ag pot 67.7 (no result: 5-HT1A blocker)
Nc1nc(Nc2cccc(C(F)(F)F)c2)nc(C(F)(F)F)n1	none
COc1ccc(NS(=O)(=O)c2ccc3c(c2)oc(=O)n3C)c(OC)c1	none
CCCOc1ccccc1C1C(C(=O)OC)=CN(C(C)C)C=C1C(=O)OC	none
O=C(Cc1c(C(=O)O)[nH]c2ccccc12)NC1CCN(Cc2ccccc2)CC1	none (no result: S1P1 ag pot, S1P3 ag)
COC(=O)CSc1nnc([C@H](Cc2ccccc2)NC(=O)OC(C)(C)C)o1	none
CCCc1cc(C(N)=O)c(NC(=O)c2cc(C)on2)s1	none
Cc1oc(-c2cccs2)nc1CS(=O)CC(=O)NC1CCCCCC1 (stereo not given)	none
CCOC(=O)c1c(-c2ccc(C)o2)csc1NC(=O)CSc1nnc(C)s1	5-HT1A blocker 55.6
CCC(=O)Nc1ccc2oc(-c3cccc(C)c3)nc2c1	none
O=S(=O)(Nc1cccc2ncccc12)c1cccs1	5-HT1A blocker 84.0, HTR1E antagonist 78.7
O=S(=O)(c1ccc(S(=O)(=O)N(Cc2ccc(F)cc2)C2CCCC2)cc1)N1CCCC1	HTR1E antagonist 31
c1ccc(-c2nc(-c3ccncc3)no2)cc1	none (no result: S1P1 ag pot)
COc1ccccc1OCC(O)Cn1c(=N)n(CCN2CCCCC2)c2ccccc21 (stereo not given)	5-HT1A blocker 71 (no result: S1P1 ag pot, S1P3 ag)
COc1ccccc1/C=C/CN1CCOCC1	none (no result: S1P1 ag pot)
COc1cc(-c2nn3c(Cc4ccccc4)nnc3s2)cc(OC)c1OC	HTR1E antagonist 31 (no result: S1P1 ag pot)
CCOC(=O)c1c(C)[nH]c(C(=O)COC(=O)c2oc3ccc(OC)cc3c2C)c1C	HTR1E agonist 35.0
COCc1cc(=O)[nH]c(Nc2nc(C)c3ccc(C)cc3n2)n1	none
O=C1c2ccccc2C(O)N1Cc1ccco1 (stereo not given)	none
CCn1nc(C(=O)OCc2c(C)noc2C)c2ccccc2c1=O	HTR1E antagonist 29.5
Cc1cc(NC(=O)CCCSc2nc(-c3ccco3)cc(C(F)(F)F)n2)no1	none (no result: S1P1 ag pot)
CCCN1CCC(N2CCN(c3ccccc3OC)CC2)CC1	5-HT1A blocker 63.3
COc1cccc(C(=O)N2CCN(Cc3ccco3)CC2)c1OC	none
COc1cc(C#CC#CCN2CCCCC2)ccc1O	none
Cc1cccn2c(=O)c3cc(C(=O)NC(C)c4ccccc4)c(=N)n(CCCn4ccnc4)c3nc12 (stereo not given)	S1P3 ag 4.7
COc1ccc(C(=O)N2c3cc4c(cc3C(C)=CC2(C)C)OCO4)cc1	5-HT1A blocker 53.9
CN(C)/C=C1\C(=O)c2ccc(N(C)C)nc2CC1c1ccccc1 (stereo not given)	HTR1A agonist 99, HTR1E agonist 25
COc1ccccc1-n1nnnc1SCc1cc2c(cc1Br)OCO2	HTR1E antagonist 29
